TRPC6 act – mouse TRPC6 channel activation | AID 2550 | B-score at 10 µM | HEK293-TRPC6 membrane potential dye fluorescence; hits give high values | Q61143 | 310,000 tested, 0.13% active;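 active means B-score of the integrated fluorescence ratio above library mean plus 3 SD, and starting fluorescence ratio within library mean plus 5 SD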;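 further: higher score means more depolarization so channel activation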
TRPC4 agonist – TRPC4 (mouse) channel activation | 310,000 tested, 0.49% active | HEK293 TRPC4beta/mu-opioid, Fluo4 calcium fluorescence; hits give high values | B-score at 10 µM | Q9QUQ5 | AID 2237;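 active means B-score above 5 SD of library B-scores, and initial fluorescence ratio not above library mean plus 5 SD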;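 further: positive B-score marks a calcium rise read as TRPC4 activation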
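System – HEK293 cells stably co-expressing mouse TRPC4beta and mu-opioid receptor · Signal – Fluo4 calcium-sensitive dye fluorescence, kinetic, 1 Hz baseline · Benchmarks – buffer (low) and maximal DAMGO (high) · Read-out – B score of integrated fluorescence ratio per well · Incubation – dye loading 45 min room temperature, 110 s kinetic read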
TRPC4 block – blocks the mouse TRPC4 cation channel; B-score at 10 µM; 300,000 tested, 0.39% active; AID 2247; Q9QUQ5; HEK293 TRPC4beta/mu-opioid, DAMGO-evoked Fluo4 calcium flux; hits give low values;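 active means B-score over 3 SD under the library average, no early fluorescence shift, positive overall ratio signal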
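Assay system – HEK293 line stably carrying TRPC4beta and mu-opioid receptor · Doses – single dose · Detection – Fluo4 calcium-dye fluorescence, kinetic read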
TRPC6 inh – inhibitors of mouse TRPC6 channel; HEK293-TRPC6, membrane potential dye, ACh-evoked depolarization; hits give low values; B-score at 10 µM; 310,000 tested, 1.1% active; AID 2553;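 active means B-score under library mean minus 3 SD, initial fluorescence not abnormally high, positive integrated signal ratio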;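 further: B-score derived from integrated fluorescence ratio over the kinetic read; more negative B-score means stronger inhibition of depolarization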
TRPC4 potent – allosteric potentiators of mouse TRPC4 channel; AID 2227; HEK293 TRPC4beta/mu-opioid, DAMGO EC20, Fluo-4 Ca2+ flux; hits give high values; B-score at 10 µM; Q9QUQ5; 310,000 tested, 0.42% active;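 active means B-score of calcium response area above 5 SD of library B-scores, with initial fluorescence ratio within 5 SD of library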;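 further: B-score of integrated fluorescence ratio over time as area under calcium response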
TRPC4 spec 2 – mouse TRPC4 off-target activity of TRPC6 inhibitors, second screen. AID 2776. 920 tested, 42% active. HEK293 TRPC4/MOR, membrane potential dye fluorescence; channel activated by saturating DAMGO dose. inhibition, % at 10 µM. shares compounds with TRPC6 inh;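 active means compounds whose fluorescence signal differed from control wells by over 3 SD, either direction, in both duplicate plates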
TRPC4 spec – selectivity of TRPC6 inhibitors: effect on mouse TRPC4; shares compounds with TRPC6 inh; HEK293 TRPC4/mu-opioid, membrane potential fluorescence; activity change, negative = inhibition, % at 10 µM; 920 tested, 61% active;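 active means rise or fall in signal beyond 3 SD of buffer-only wells in both replicate plates, either sign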;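 further: integrated kinetic ratio of fluorescence range over baseline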
HEK293 MPD ctr 2-1 – second check of TRPC6 inhibitor effects in parental HEK293 cells. parental HEK293 membrane potential dye fluorescence; maximal acetylcholine challenge after compound addition. AID 2779. shares compounds with TRPC6 inh. signal change vs control, % at 10 µM. 920 tested, 31% active;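 active means membrane potential signal moving either way by over 3 SD of the maximum-effect control, in both duplicate plates, meaning non-specific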
HEK293 MPD ctr-1 – counter-screen for TRPC6 inhibitors: effect in parental HEK293 cells; 920 tested, 60% active; membrane potential signal change, % at 10 µM; parental HEK293 membrane potential dye fluorescence; shares compounds with TRPC6 inh; AID 2780;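 active means membrane potential signal shifting up or down by more than 3 SD of buffer-only wells, on both duplicate plates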
HEK293 MPD ctr-2 – parental HEK293 nonspecific activity of TRPC6 modulators; shares compounds with TRPC6 inh; membrane potential dye fluorescence; 2,400 tested, 51% active; membrane potential signal change, % at 10 µM; AID 488924;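 active means membrane potential signal moves up or down beyond 5 SD from buffer-only wells, on both duplicate plates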
HEK293 MPD ctr 2-2 – second check of TRPC6 modulator effects in parental HEK293 cells; inhibition, % at 10 µM; membrane potential dye fluorescence; after compound, maximal acetylcholine stimulation; shares compounds with TRPC6 inh; 2,400 tested, 14% active;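 active means membrane potential signal drops by more than 5 SD from the mean control signal, in both duplicate plates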;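 further: plate controls were acetylcholine ECmax control wells for no effect and buffer only wells for full effect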
TRPC4 ctr mod – selectivity of TRPC6 modulators against mouse TRPC4 | shares compounds with TRPC6 inh | 2,400 tested, 69% active | HEK293 TRPC4/mu-opioid, membrane potential fluorescence | percent change from control (negative = decrease, positive = increase), % at 10 µM;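 active means membrane potential signal moved up or down beyond 5 SD of buffer control wells, in both duplicate plates, actives on both sides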;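 further: plate controls were assay buffer wells for no effect and DAMGO maximal-effect wells for full effect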
TRPC4/MOR inh 2 – mouse TRPC4 off-target activity of TRPC6 modulators, second screen. HEK293 TRPC4/mu-opioid, membrane potential dye fluorescence; stimulated with maximal-effect DAMGO. inhibition, % at 10 µM. AID 488928. shares compounds with TRPC6 inh. 2,400 tested, 55% active;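 active means drop in membrane potential signal beyond 5 SD of the control wells in both duplicate plates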;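 further: TRPC4 counter screen for TRPC6 hits run under conditions tuned for TRPC6 not TRPC4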
TRPC6 block conf – mouse TRPC6 inhibitor confirmation; shares compounds with TRPC6 inh; HEK293-TRPC6, membrane potential dye, ACh-evoked depolarization; inhibition, % at 10 µM; 3,300 tested, 43% active;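 active means fluorescence ratio falls more than 5 SD below the full-stimulation control mean, in both duplicate runs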;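 further: integrated fluorescence ratio of peak minus minimum over baseline after agonist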
TRPC6 act confirm – mouse TRPC6 activator confirmation | shares compounds with TRPC6 inh | HEK293-TRPC6 membrane potential dye fluorescence, FDSS | activation, % at 10 µM | 2,800 tested, 11% active | AID 488961;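 active means ratio signal rise beyond 5 SD above unstimulated control wells' mean, seen in both duplicate runs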;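 further: plate controls were buffer EC0 wells for no effect and acetylcholine ECmax response for full effect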
The depositor's hits bear a star; i = inactive; / = no result given. Hits are enriched below; roughly 2.3% of the tested compounds scored in any of these assays.

SMILES	TRPC6 act	TRPC4 agonist	TRPC4 block	TRPC6 inh	TRPC4 potent	HEK293 MPD ctr-2	HEK293 MPD ctr 2-2	TRPC4 ctr mod	TRPC4/MOR inh 2	TRPC6 block conf	TRPC6 act confirm	others
CCN(CC)S(=O)(=O)c1ccc(N2CCCCC2)c(NC(=O)c2ccncc2)c1	i	i	i	-6.6*	i	/	/	/	/	i	/	TRPC4 spec 2=i;TRPC4 spec=10%*;HEK293 MPD ctr 2-1=i;HEK293 MPD ctr-1=6.7%*
C=CCN1CCN(C(=O)CCc2ccccc2)CC1	i	i	i	i	i	/	/	/	/	/	/
COc1ccccc1N(CC(=O)NC1CCCCC1)S(=O)(=O)c1ccccc1	i	i	i	-5.1*	i	474%*	i	208%*	38%*	i	/
COc1ccc(C(C(=O)NCc2ccccc2)N(C(=O)c2snc(C(N)=O)c2N)c2ccccc2OC)cc1 (centres undefined)	i	i	i	i	i	/	/	/	/	/	/
Cc1cccc(C(=O)OCC(=O)NCCNC(=O)COC(=O)c2cccc(C)c2C)c1C	i	i	i	i	i	/	/	/	/	/	/
O=C(c1ccco1)N1CCN(c2ccnc3cc(Cl)ccc23)CC1	i	i	i	-5.1*	i	-160%*	i	-26%*	37%*	i	i
C/C(=N\NC(=S)NC(C)C)c1ccccc1OC(F)F	i	i	i	-8.8*	i	/	/	/	/	i	i	TRPC4 spec 2=i;TRPC4 spec=i;HEK293 MPD ctr 2-1=i;HEK293 MPD ctr-1=i
CC(NCc1ccc(N(C)C)cc1)C1CC2CCC1C2 (centres undefined)	i	i	i	-6.5*	i	231%*	70%*	51%*	60%*	77%*	/
COc1ccc(-c2[nH]c3ccccc3c2SCCNC(=O)c2ccccc2)cc1	i	i	i	i	i	/	/	/	/	/	/
O=C(NCc1ccco1)c1ccc2c(c1)S(=O)(=O)c1ccccc1C2=O	i	i	i	i	i	/	/	/	/	/	/
CCn1c2c(c(=N)c3c1CCC3)CCCC2	i	i	i	-5.3*	i	-284%*	i	-48%*	31%*	i	i
N#Cc1c(NCCN)nc(-c2ccccc2)c2c1CCCC2	i	i	i	-6.2*	i	i	i	i	85%*	67%*	i
Cc1ccn(CC(=O)NC2CCCN(Cc3ccc(CC(C)C)cc3)C2)n1 (centres undefined)	i	145*	i	-5.8*	i	112%*	i	38%*	i	i	/

Screening results: PubChem BioAssay, Johns Hopkins Ion Channel Center
